In ChEMBL document CHEMBL1255395, “Laninamivir prodrug CS-8958, a long-acting neuraminidase inhibitor, shows superior anti-influenza virus activity after a single administration” (Antimicrob Agents Chemother, 2010):
Calls of active or inactive are those of the source. The rule behind the calls is not given here.

Assays:
[1] = Half life in mouse; format: ADME, organism-based; settings: in vivo
Influenza A virus [2] = assay: Antimicrobial activity against Influenza A virus (A/Puerto Rico/8/34(H1N1)) infected in BALB/c mouse assessed as increase in mouse survival at 1.1 mg/kg, po bid administered 11 hrs post infection for 5 days […] infection; format: functional, organism-based; set-up: dose 1.1 mg/kg; settings: A/Puerto Rico/8/1934(H1N1)
Procedure, shortened: (§1)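 Female BALB/c mice (5–6 weeks) infected intranasally with A/PR/8/34 at 100 PFU, n = 10 per group. Each mouse got one intranasal dose at 11 hpi plus oral doses twice daily from 11 hpi to 120 hpi. Drug went by one route and saline by the other, all in saline vehicle. Survival was followed daily to day 20 and analysed by Kaplan-Meier with a log-rank test against the saline group.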

Influenza A virus [3] = assay: Antimicrobial activity against Influenza A virus (A/Puerto Rico/8/34(H1N1)) infected in BALB/c mouse assessed as reduction in viral titer in lung at 10 mg/kg, po bid repeated regimen after 11 hrs post infection; format: functional, organism-based; set-up: dose 10 mg/kg; settings: A/Puerto Rico/8/1934(H1N1), TDE = time-dependent effect
Procedure, shortened: (§2)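 BALB/c mice infected intranasally with A/PR/8/34 at 30 PFU. Oral drug was given twice daily from 11 hpi with intranasal saline at 11 hpi, or a single intranasal dose at 11 hpi with oral saline on the same schedule. Lungs (n = 3) were harvested at 35, 59 and 83 hpi. Titers were measured by MDCK plaque assay, log10 PFU/lungs.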

Influenza A virus [4] = assay: Antimicrobial activity against Influenza A virus (A/Puerto Rico/8/34(H1N1)) infected in BALB/c mouse assessed as reduction in viral titer in lung at 1 mg/kg, po bid repeated regimen after 11 hrs post infection; format: functional, organism-based; set-up: dose 1 mg/kg; settings: A/Puerto Rico/8/1934(H1N1), TDE = time-dependent effect; procedure, shortened: as §2
Influenza B virus [5] = assay: Antimicrobial activity against Influenza B virus (B/Malaysia/2506/2004) infected po dosed Mustela putorius furo assessed as nasal viral titer treated bid after 4 hrs post infection measured after 1 day; format: functional, organism-based
Procedure, shortened: (§3)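 Ferrets (600–800 g), seronegative by hemagglutination inhibition, anaesthetized with ketamine/xylazine and infected with B/Malaysia/2506/2004, 1,000 PFU/100 μl. From 4 hpi they received either a single intranasal dose (saline, 0.05 or 0.5 μmol/kg) or 25 mg/kg oral twice daily. Nasal wash titers measured by MDCK plaque assay on days 1, 2 and 3, log10 PFU/ml (n = 5). Undetectable samples entered at the lower limit of detection.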

Influenza B virus [6] = assay: Antimicrobial activity against Influenza B virus (B/Malaysia/2506/2004) infected po dosed Mustela putorius furo assessed as nasal viral titer treated bid after 4 hrs post infection measured after 2 days; format: functional, organism-based; procedure, shortened: as §3
Influenza B virus [7] = assay: Antimicrobial activity against Influenza B virus (B/Malaysia/2506/2004) infected po dosed Mustela putorius furo assessed as nasal viral titer treated bid after 4 hrs post infection measured after 3 days; format: functional, organism-based; procedure, shortened: as §3
Influenza A virus [8] = assay: Antimicrobial activity against oseltamivir-sensitive influenza A virus (A/Yokohama/67/2006 (H1N1)) clone 1 infected in BALB/c mouse assessed as reduction in viral titer in lung at 1.0 mg/kg, po administered qd post 13 hrs infection measured after 37 hrs post infection; format: functional, organism-based; set-up: dose 1 mg/kg
Influenza A virus [9] = assay: Antimicrobial activity against oseltamivir-sensitive influenza A virus (A/Yokohama/67/2006 (H1N1)) clone 1 infected in BALB/c mouse assessed as reduction in viral titer in lung at 1.0 mg/kg, po administered QD post 13 hrs infection measured after 61 hrs post infection; format: functional, organism-based; set-up: dose 1 mg/kg
Influenza A virus [10] = assay: Antimicrobial activity against oseltamivir-sensitive influenza A virus (A/Yokohama/67/2006 (H1N1)) clone 1 infected in BALB/c mouse assessed as reduction in viral titer in lung at 1.0 mg/kg, po administered QD post 13 hrs infection measured after 85 hrs post infection; format: functional, organism-based; set-up: dose 1 mg/kg
Influenza A virus [11] = assay: Antimicrobial activity against oseltamivir-sensitive influenza A virus (A/Yokohama/67/2006 (H1N1)) clone 1 infected in BALB/c mouse assessed as reduction in viral titer in lung at 10 mg/kg, po administered QD post 13 hrs infection measured after 37 hrs post infection; format: functional, organism-based; set-up: dose 10 mg/kg
Influenza A virus [12] = assay: Antimicrobial activity against oseltamivir-sensitive influenza A virus (A/Yokohama/67/2006 (H1N1)) clone 1 infected in BALB/c mouse assessed as reduction in viral titer in lung at 10 mg/kg, po administered QD post 13 hrs infection measured after 61 hrs post infection; format: functional, organism-based; set-up: dose 10 mg/kg
Influenza A virus [13] = assay: Antimicrobial activity against oseltamivir-sensitive influenza A virus (A/Yokohama/67/2006 (H1N1)) clone 1 infected in BALB/c mouse assessed as reduction in viral titer in lung at 10 mg/kg, po administered QD post 13 hrs infection measured after 85 hrs post infection; format: functional, organism-based; set-up: dose 10 mg/kg
Rattus norvegicus = species on record: Rattus norvegicus; assay: Half life in rat assessed as oseltamivir carboxylate; format: ADME, organism-based; settings: in vivo
Influenza A virus [14] = assay: Antimicrobial activity against Influenza A virus (A/Puerto Rico/8/34(H1N1)) infected in BALB/c mouse assessed as increase in mouse survival at 110 mg/kg, po for 1 days before infection; format: functional, organism-based; set-up: dose 110 mg/kg; settings: A/Puerto Rico/8/1934(H1N1)
Procedure, shortened: (§4)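 Mice received one oral dose (200 μl in saline) at 1 day or 12 h before intranasal infection with A/PR/8/34 at 100 PFU. Saline controls were dosed intranasally 7 days before infection. n = 8 per group. Survival was monitored to 20 dpi and compared with saline by log-rank test.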

Influenza A virus [15] = assay: Antimicrobial activity against Influenza A virus (A/Puerto Rico/8/34(H1N1)) infected in BALB/c mouse assessed as increase in mouse survival at 110 mg/kg, po for 12 hrs before infection; format: functional, organism-based; set-up: dose 110 mg/kg; settings: A/Puerto Rico/8/1934(H1N1); procedure, shortened: as §4
Influenza A virus [16] = assay: Antimicrobial activity against Influenza A virus (A/Puerto Rico/8/34(H1N1)) infected in BALB/c mouse assessed as increase in mouse survival at 1.1 mg/kg, po bid administered 11 hrs post infection for 5 days […] infection measured on day 20; format: functional, A/Puerto Rico/8/1934(H1N1); procedure, shortened: as §1
Influenza A virus [17] = assay: Antimicrobial activity against Influenza A virus (A/Puerto Rico/8/34(H1N1)) infected in BALB/c mouse assessed as increase in mouse survival at 1.1 mg/kg, po for 7 days post infection; format: functional, organism-based; set-up: dose 1.1 mg/kg; settings: A/Puerto Rico/8/1934(H1N1)
Influenza A virus [18] = assay: Antimicrobial activity against Influenza A virus (A/Puerto Rico/8/34(H1N1)) infected in BALB/c mouse assessed as increase in mouse survival at 1.1 mg/kg, po for 4 days post infection; format: functional, organism-based; set-up: dose 1.1 mg/kg; settings: A/Puerto Rico/8/1934(H1N1)
Influenza A virus [19] = assay: Antimicrobial activity against Influenza A virus (A/Puerto Rico/8/34(H1N1)) infected in BALB/c mouse assessed as increase in mouse survival at 1.1 mg/kg, po for 1 day post infection; format: functional, organism-based; set-up: dose 1.1 mg/kg; settings: A/Puerto Rico/8/1934(H1N1)
Influenza A virus [20] = assay: Antimicrobial activity against Influenza A virus (A/Puerto Rico/8/34(H1N1)) infected in BALB/c mouse assessed as increase in mouse survival at 1.1 mg/kg, po for 12 hrs post infection; format: functional, organism-based; set-up: dose 1.1 mg/kg; settings: A/Puerto Rico/8/1934(H1N1)
Influenza A virus [21] = assay: Antimicrobial activity against Influenza A virus (A/Puerto Rico/8/34(H1N1)) infected in BALB/c mouse assessed as increase in mouse survival at 11 mg/kg, po for 7 days post infection; format: functional, organism-based; set-up: dose 11 mg/kg; settings: A/Puerto Rico/8/1934(H1N1)
Influenza A virus [22] = assay: Antimicrobial activity against Influenza A virus (A/Puerto Rico/8/34(H1N1)) infected in BALB/c mouse assessed as increase in mouse survival at 11 mg/kg, po for 4 days post infection; format: functional, organism-based; set-up: dose 11 mg/kg; settings: A/Puerto Rico/8/1934(H1N1)
Influenza A virus [23] = assay: Antimicrobial activity against Influenza A virus (A/Puerto Rico/8/34(H1N1)) infected in BALB/c mouse assessed as increase in mouse survival at 11 mg/kg, po for 1 day post infection; format: functional, organism-based; set-up: dose 11 mg/kg; settings: A/Puerto Rico/8/1934(H1N1)
Influenza A virus [24] = assay: Antimicrobial activity against Influenza A virus (A/Puerto Rico/8/34(H1N1)) infected in BALB/c mouse assessed as increase in mouse survival at 11 mg/kg, po for 12 hrs post infection; format: functional, organism-based; set-up: dose 11 mg/kg; settings: A/Puerto Rico/8/1934(H1N1)

For `CO[C@@H]([C@@H]1OC(C(=O)O)=C[C@H](NC(=N)N)[C@H]1NC(C)=O)[C@H](O)CO` [LANINAMIVIR], the half-life [1] was 41.4 h.

With `CCOC(=O)C1=C[C@@H](OC(CC)CC)[C@H](NC(C)=O)[C@@H](N)C1.O=P(O)(O)O` [OSELTAMIVIR PHOSPHATE] the Activity (Influenza A virus [2]) was “Active”, the Activity (Influenza A virus [3]) was “tde” and the Activity (Influenza A virus [4]) was “tde”. For the same compound, the Activity (Influenza B virus [5]) was “Dose-dependent effect”, the Activity (Influenza B virus [6]) was “Dose-dependent effect” and the Activity (Influenza B virus [7]) was “Dose-dependent effect”. For the same compound, the Activity (Influenza A virus [8]) was “Active”, the Activity (Influenza A virus [9]) was “Active” and the Activity (Influenza A virus [10]) was “Active”. The Activity (Influenza A virus [11]) was “Active”, the Activity (Influenza A virus [12]) was “Active” and the Activity (Influenza A virus [13]) was “Active”. The t1/2 (Rattus norvegicus) was 7 h, the Activity (Influenza A virus [14]) was “Active” and the Activity (Influenza A virus [15]) was “Active”. For the same compound, the Activity (Influenza A virus [16]) was 50%, the Activity (Influenza A virus [17]) was “inactive” and the Activity (Influenza A virus [18]) was “inactive”. For the same compound, the Activity (Influenza A virus [19]) was “inactive”, the Activity (Influenza A virus [20]) was “inactive” and the Activity (Influenza A virus [21]) was “inactive”. The Activity (Influenza A virus [22]) was “inactive”, the Activity (Influenza A virus [23]) was “inactive” and the Activity (Influenza A virus [24]) was “inactive”.
